According to ChEMBL document CHEMBL1156899, “Novel 1,3-dihydro-benzimidazol-2-ones and their analogues as potent non-nucleoside HIV-1 reverse transcriptase inhibitors” (Bioorg Med Chem, 2010):
pEC50, pIC50: −log10 of the molar value.

Assays:
[1] = target: Human immunodeficiency virus type 1 reverse transcriptase (Human immunodeficiency virus 1, UniProt Q72547, Y181I); assay: Inhibition of HIV1 reverse transcriptase Y181I mutant by RNA-dependent DNA polymerase activity assay
[2] = target: Human immunodeficiency virus type 1 reverse transcriptase (Human immunodeficiency virus 1, UniProt Q72547, L100I); assay: Inhibition of HIV1 reverse transcriptase L100I mutant by RNA-dependent DNA polymerase activity assay
[3] = system: Human immunodeficiency virus 1; assay: Antiviral activity against HIV1 3B infected in human MT4 cells assessed inhibition of viral-induced cytopathic effect after 5 days; assay type: functional, organism-based; conditions: Human immunodeficiency virus 1, 3B, MT4, 120 h
In short: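 MT-4 cells infected with HIV-1 IIIB at about 100 times the CCID50 per mL of suspension, then mixed 1:1 with serial compound dilutions and incubated at 37 °C for five days. Viable cell number was then determined.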

[4] = Selectivity index, ratio of CC50 for human MT4 cells to EC50 for HIV1 3B; assay type: toxicity, cell-based; conditions: read-out: Ratio CC50/EC50
[5] = target: Human immunodeficiency virus type 1 reverse transcriptase (Human immunodeficiency virus 1, UniProt Q72547); assay: Inhibition of RNA-dependent DNA polymerase activity of HIV1 reverse transcriptase using poly(rA)/pligo(dT) template
[6] = target: Human immunodeficiency virus type 1 reverse transcriptase (Human immunodeficiency virus 1, UniProt Q72547, K103N); assay: Inhibition of HIV1 reverse transcriptase K103N mutant by RNA-dependent DNA polymerase activity assay
[7] = Cytotoxicity in human MT4 cells assessed as reduction in cell viability; assay type: cell-based

| Structure (SMILES) | pIC50 [1] | pIC50 [2] | pEC50 [3] | selectivity ratio [4] | pIC50 [5] | pIC50 [6] | CC50 [7] |
| --- | --- | --- | --- | --- | --- | --- | --- |
| Cc1cc(C)c(C)c(S(=O)(=O)n2c(=O)[nH]c3ccc(Cl)cc32)c1C | < 4.40 | 6.74 | 7.20 | > 5410 | 7.40 | < 4.40 | ≥ 343000 nM |
| O=C1Nc2ccc(Cl)cc2[C@@](C#CC2CC2)(C(F)(F)F)O1 [EFAVIRENZ] |  |  |  |  |  |  | > 6000 nM |
| O=c1[nH]c2ccc(Cl)cc2n1S(=O)(=O)c1cccc(OC(F)(F)F)c1 |  |  | 5.44 | > 35 | 6.52 |  | > 128000 nM |
| Cc1ccc(C)c(S(=O)(=O)n2c(=O)[nH]c3ccc(Cl)cc32)c1 | < 4.40 | 6.42 | 8.01 | > 37100 | 7.31 | < 4.40 | > 371000 nM |
| COc1cccc(S(=O)(=O)n2c(=O)[nH]c3ccc(Cl)cc32)c1 | < 4.40 | 6.48 | 7.46 | > 10500 | 7.28 | 4.96 | > 369000 nM |
| Cc1cccc(S(=O)(=O)n2c(=O)[nH]c3ccc(Cl)cc32)c1 | < 4.40 | 7.15 | 7.82 | > 20500 | 7.68 | 5.00 | > 308000 nM |
| Cc1cc(C)cc(S(=O)(=O)n2c(=O)[nH]c3ccc(Cl)cc32)c1 | < 4.40 | 8.05 | 8.66 | 17800 |  | 6.40 |  |
| Cc1ccc(S(=O)(=O)n2c(=O)[nH]c3ccc(Cl)cc32)c(C)c1 |  |  | 6.92 | 327 | 6.20 |  | 39300 nM |
| Cc1ccc(S(=O)(=O)n2c(=O)[nH]c3ccc(Cl)cc32)cc1C | < 4.40 | 7.52 | 8.22 | > 61900 | 8.40 | 5.58 | > 371000 nM |
| Cc1cc(C)c(S(=O)(=O)n2c(=O)[nH]c3ccc(Cl)cc32)c(C)c1 | < 4.40 | 8.00 | 6.00 | > 355 | 8.92 | < 4.40 | > 356000 nM |
| Cc1ccnc2c1NC(=O)c1cccnc1N2C1CC1 [NEVIRAPINE] |  |  |  |  |  |  | > 15000 nM |
| Cc1ccccc1S(=O)(=O)n1c(=O)[nH]c2ccc(Cl)cc21 |  |  | 5.72 | > 201 | 6.57 |  | > 387000 nM |
| O=c1[nH]c2ccc(Cl)cc2n1S(=O)(=O)c1cccc(C(F)(F)F)c1 |  |  | 6.30 | > 664 | 5.76 |  | > 332000 nM |
| Cc1c(C)c(C)c(S(=O)(=O)n2c(=O)[nH]c3ccc(Cl)cc32)c(C)c1C | < 4.40 | 7.10 | 6.89 | 1830 | 7.33 | 5.17 | 236000 nM |
| O=c1[nH]c2ccc(Cl)cc2n1S(=O)(=O)c1cc(C(F)(F)F)cc(C(F)(F)F)c1 |  |  | 6.51 | 104 | 6.51 |  | 32300 nM |
| Cc1cc(C)cc(S(=O)(=O)n2c(=O)[nH]c3ccc(Cl)nc32)c1 | 4.57 | 7.15 | 7.59 | > 10500 | 7.70 | 5.55 | > 272000 nM |
| Cc1ccc(S(=O)(=O)n2c(=O)[nH]c3ccc(Cl)cc32)cc1 |  |  | 7.34 | 2900 | 6.83 |  | 134000 nM |
